Data reported in ChEMBL document CHEMBL1135442, “6-Chloropyridazin-3-yl derivatives active as nicotinic agents: synthesis, binding, and modeling studies” (J Med Chem, 2002).

Assay: Inhibition of [3H]cytisine binding to rat cerebral cortical membrane neuronal Nicotinic acetylcholine receptor
Procedure, shortened: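 Rat cerebral cortical membranes, thawed, washed, resuspended in Tris-HCl 50 mM buffer with NaCl 120, KCl 5, MgCl2 1, CaCl2 2.5 mM (pH 7.4 at 4 °C), centrifuged 45000g 20 min. 150-200 µg protein incubated with 0.7 nM [3H]-(-)-cytisine and varied test concentrations, 75 min at 4 °C, triplicate. Nonspecific binding defined with 10 µM (-)-nicotine. Ki values reported.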

| SMILES | Ki [nM] |
| --- | --- |
| CN1CCN(c2ccc(Cl)nn2)CC1 | 14 |
| Clc1ccc(N2CCNCC2)nn1 | 32 |
| C[N+]1(C)C2CCC1CN(c1ccc(Cl)nn1)C2 | 2.3 |
| CN1CCCN(c2ccc(Cl)nn2)CC1 | 220 |
| C[N+]1(C)CCCN(c2ccc(Cl)nn2)CC1 | 120 |
| Clc1ccc(N2CC3CCC(C2)N3)nn1 | 4.1 |
| Clc1ccc(N2CCCNCC2)nn1 | 1.5 |
| CN1C2CCC1CN(c1ccc(Cl)nn1)C2 | 39 |
